How the values were obtained:
Homo sapiens [1] = species: Homo sapiens; assay: Ratio of AUC in human patient at 0.25 mg to AUC in human patient at 0.25 mg co-treated with itraconazole; format: ADME, organism-based; conditions: in vivo
Homo sapiens [2] = species: Homo sapiens; assay: Ratio of AUC in human patient at 0.25 mg to AUC in human patient at 0.25 mg co-treated with trimethoprim; format: ADME, organism-based; conditions: in vivo
Homo sapiens [3] = species: Homo sapiens; assay: Drug metabolism in human patient assessed as fold change in metabolite M2/M1 AUC ratio at 0.25 mg co-treated with gemfibrozil on various time intervals relative to gemfibrozil non-treated patient; format: ADME, organism-based; conditions: in vivo
Hepatocyte [4] = assay: Unbound intrinsic clearance in human hepatocytes assessed as 2-despiperidyl-2-(5-carboxypentylamine) repaglinide formation measured per 10^6 cells at 0.5 to 150 uM by LC-MS/MS method; format: ADME, cell-based
Cytochrome P450 3A4 [5] = biological target: T1, Cytochrome P450 3A4 (Homo sapiens, UniProt P08684); assay: Fraction metabolism via CYP3A4 in human hepatocytes; format: ADME, cell-based, Hepatocyte
[6] = Drug metabolism in human hepatic S9 fraction assessed as 2-despiperidyl-2-amino repaglinide formation by LC-MS/MS method; format: ADME, Liver
Cytochrome P450 2C8 [7] = biological target: T2, Cytochrome P450 2C8 (Homo sapiens, UniProt P10632); assay: Unbound intrinsic clearance in human recombinant CYP2C8 expressed in insect cells assessed as enzyme-mediated 3'-hydroxy repaglinide formation per nanomole of protein at 0.5 to 150 uM by LC-MS/MS method; format: ADME
T2 sequence (P10632 whole entry): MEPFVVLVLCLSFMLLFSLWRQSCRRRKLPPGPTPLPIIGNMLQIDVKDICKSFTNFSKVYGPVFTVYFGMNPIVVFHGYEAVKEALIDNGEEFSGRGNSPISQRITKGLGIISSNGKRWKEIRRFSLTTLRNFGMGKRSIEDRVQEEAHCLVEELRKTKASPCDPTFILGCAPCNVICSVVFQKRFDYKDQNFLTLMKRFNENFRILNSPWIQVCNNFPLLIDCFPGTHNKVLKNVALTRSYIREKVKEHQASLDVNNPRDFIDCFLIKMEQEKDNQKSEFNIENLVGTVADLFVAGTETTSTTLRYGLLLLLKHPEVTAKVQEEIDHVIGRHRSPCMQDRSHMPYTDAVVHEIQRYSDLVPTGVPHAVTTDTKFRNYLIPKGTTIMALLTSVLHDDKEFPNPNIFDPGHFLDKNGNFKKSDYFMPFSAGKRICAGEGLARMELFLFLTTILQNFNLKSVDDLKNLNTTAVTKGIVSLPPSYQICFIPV

Cytochrome P450 3A4 [8] = biological target: T1, Cytochrome P450 3A4; assay: Fraction metabolism via CYP3A4 in human hepatic S9 fraction; format: ADME, Liver
Homo sapiens [9] = species: Homo sapiens; assay: Ratio of AUC in variable SLCO1B1 genotype human patient at 0.25 mg to AUC in variable SLCO1B1 genotype human patient at 0.25 mg co-treated with gemfibrozil; format: ADME, organism-based; conditions: in vivo
[10] = Drug metabolism in human hepatocytes assessed as 2-despiperidyl-2-amino repaglinide formation by LC-MS/MS method; format: ADME, cell-based, Hepatocyte
Homo sapiens [11] = species: Homo sapiens; assay: Ratio of AUC in human patient at 0.25 mg to AUC in human patient at 0.25 mg co-treated with gemfibrozil on various time intervals; format: ADME, organism-based; conditions: in vivo
Hepatocyte [12] = assay: Drug metabolism in human hepatocytes assessed as 3'-hydroxy repaglinide formation measured per 10^6 cells at 0.5 to 150 uM by LC-MS/MS method; format: ADME, cell-based
[13] = Fraction metabolism via UGT in human liver microsomes; format: ADME
Hepatocyte [14] = assay: Unbound intrinsic clearance in human hepatocytes assessed as 3'-hydroxy repaglinide formation measured per 10^6 cells at 0.5 to 150 uM by LC-MS/MS method; format: ADME, cell-based
Cytochrome P450 2C8 [15] = biological target: T2, Cytochrome P450 2C8; assay: Unbound intrinsic clearance in human recombinant CYP2C8 expressed in insect cells assessed as enzyme-mediated 2-despiperidyl-2-amino repaglinide formation per nanomole of protein at 0.5 to 150 uM by LC-MS/MS method; format: ADME
Liver microsome [16] = assay: Unbound intrinsic clearance in human liver microsomes assessed as 2-despiperidyl-2-(5-carboxypentylamine) repaglinide formation measured per mg of protein at 0.5 to 150 uM by LC-MS/MS method; format: ADME
How it was run: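 Pooled HLM, 0.3 mg/ml, in 0.1 M phosphate pH 7.4 with 10 mM MgCl2 and NADPH regenerating system. Repaglinide at 8 levels, 0.5-150 μM; 37°C, 10 min. Metabolites by LC-MS/MS against authentic standards; fu_inc 0.85. Duplicates on three occasions.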

Homo sapiens [17] = species: Homo sapiens; assay: Ratio of AUC in human patient at 0.25 mg to AUC in human patient at 0.25 mg co-treated with gemfibrozil; format: ADME, organism-based; conditions: in vivo
Cytochrome P450 3A5 = Cytochrome P450 3A5 (Homo sapiens, UniProt P20815); assay: Activity of human recombinant CYP3A5 expressed in insect cells assessed as enzyme-mediated 3'-hydroxy repaglinide formation by LC-MS/MS method; format: ADME
How it was run: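 Recombinant P450 (CYP2C8 50, CYP3A4 30, CYP3A5 100; units not given) incubated 10 min at 37°C with repaglinide (8 concentrations, 0.5–150 μM) in 0.1 M phosphate pH 7.4, 10 mM MgCl2, NADPH-regenerating system (1 mM NADP+, isocitrate/isocitrate dehydrogenase). Quenched with ice-cold methanol plus indomethacin internal standard. M1, M2, M4 quantified by LC-MS/MS against authentic standards. Michaelis-Menten fit; mean ± SD, n=3.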

Homo sapiens [18] = species: Homo sapiens; assay: Drug metabolism in human patient assessed as fold change in metabolite M2/M4 AUC ratio at 0.25 mg co-treated with atorvastatin relative to atorvastatin non-treated patient; format: ADME, organism-based; conditions: in vivo
[19] = Drug metabolism in human hepatic S9 fraction assessed as 3'-hydroxy repaglinide formation measured per mg of protein at 0.5 to 150 uM by LC-MS/MS method; format: ADME, Liver; conditions: s9, 150 µM
Cytochrome P450 2C8 [20] = biological target: T2, Cytochrome P450 2C8; assay: Fraction metabolism via CYP2C8 in human liver microsomes; format: ADME
Homo sapiens [21] = species: Homo sapiens; assay: Drug metabolism in human patient assessed as fold change in metabolite M2/M4 AUC ratio at 0.25 mg co-treated with gemfibrozil on various time intervals relative to gemfibrozil non-treated patient; format: ADME, organism-based; conditions: in vivo
[22] = Drug metabolism in human hepatocytes assessed as 3'-hydroxy repaglinide formation by LC-MS/MS method; format: ADME, cell-based, Hepatocyte
Homo sapiens [23] = species: Homo sapiens; assay: Drug metabolism in human patient assessed as fold change in metabolite M2/M4 AUC ratio at 0.25 mg co-treated with montelukast relative to montelukast non-treated patient; format: ADME, organism-based; conditions: in vivo
[24] = Drug metabolism in human hepatocytes assessed as 2-despiperidyl-2-(5-carboxypentylamine) repaglinide formation by LC-MS/MS method; format: ADME, cell-based, Hepatocyte
Liver microsome [25] = assay: Drug metabolism in human liver microsomes assessed as 3'-hydroxy repaglinide formation by LC-MS/MS method; format: ADME
[26] = Unbound intrinsic clearance in human hepatic S9 fraction assessed as 2-despiperidyl-2-(5-carboxypentylamine) repaglinide formation measured per mg of protein at 0.5 to 150 uM by LC-MS/MS method; format: ADME, tissue-based, Liver; conditions: s9, 150 µM
Homo sapiens [27] = species: Homo sapiens; assay: Ratio of AUC in human patient at 0.25 mg to AUC in human patient at 0.25 mg co-treated with clarithromycin; format: ADME, organism-based; conditions: in vivo
Homo sapiens [28] = species: Homo sapiens; assay: Drug metabolism in human patient assessed as fold change in metabolite M2/M1 AUC ratio at 0.25 mg co-treated with atorvastatin relative to atorvastatin non-treated patient; format: ADME, organism-based; conditions: in vivo
[29] = Fraction metabolism via UGT in human hepatocytes; format: ADME, cell-based, Hepatocyte
Cytochrome P450 2C8 [30] = biological target: T2, Cytochrome P450 2C8; assay: Fraction metabolism via CYP2C8 in human hepatic S9 fraction; format: ADME, Liver

T1 sequence (P08684 whole entry): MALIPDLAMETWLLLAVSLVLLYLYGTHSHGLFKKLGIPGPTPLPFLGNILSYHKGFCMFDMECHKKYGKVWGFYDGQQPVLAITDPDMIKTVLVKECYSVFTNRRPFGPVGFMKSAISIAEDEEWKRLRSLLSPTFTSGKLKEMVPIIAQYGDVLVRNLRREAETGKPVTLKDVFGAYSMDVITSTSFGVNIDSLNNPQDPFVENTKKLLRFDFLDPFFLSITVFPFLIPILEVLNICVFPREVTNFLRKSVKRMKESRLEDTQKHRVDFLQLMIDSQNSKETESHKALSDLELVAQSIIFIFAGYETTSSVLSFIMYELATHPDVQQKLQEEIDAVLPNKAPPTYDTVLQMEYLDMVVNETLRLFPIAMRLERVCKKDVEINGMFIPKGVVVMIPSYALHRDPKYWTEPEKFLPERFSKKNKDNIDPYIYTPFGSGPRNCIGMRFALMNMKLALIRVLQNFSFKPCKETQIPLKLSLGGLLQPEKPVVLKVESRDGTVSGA
Chain of Cytochrome P450 3A5 (P20815 whole entry): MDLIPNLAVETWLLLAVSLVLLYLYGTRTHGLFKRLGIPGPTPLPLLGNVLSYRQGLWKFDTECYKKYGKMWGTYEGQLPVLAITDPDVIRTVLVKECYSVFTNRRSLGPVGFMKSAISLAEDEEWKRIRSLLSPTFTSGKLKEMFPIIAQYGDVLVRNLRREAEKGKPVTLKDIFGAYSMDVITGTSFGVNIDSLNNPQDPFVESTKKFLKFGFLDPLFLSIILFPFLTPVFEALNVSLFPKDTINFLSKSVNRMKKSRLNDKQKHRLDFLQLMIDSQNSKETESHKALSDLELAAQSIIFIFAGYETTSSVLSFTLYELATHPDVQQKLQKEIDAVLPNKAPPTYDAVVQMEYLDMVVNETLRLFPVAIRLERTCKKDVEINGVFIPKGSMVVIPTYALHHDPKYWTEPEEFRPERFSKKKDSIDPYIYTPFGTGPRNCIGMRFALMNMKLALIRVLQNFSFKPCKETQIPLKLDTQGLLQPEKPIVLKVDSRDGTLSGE

With `CCOc1cc(CC(=O)N[C@@H](CC(C)C)c2ccccc2N2CCCCC2)ccc1C(=O)O` [REPAGLINIDE] the Ratio (Homo sapiens [1]) was 1.4, the Ratio (Homo sapiens [2]) was 1.6 and the “fold change (FC)” value (Homo sapiens [3]) was 0.39. The CL free (Hepatocyte [4]) was 3.3 uL/min/10^6cells, the Fm (Cytochrome P450 3A4 [5]) was 0.41 and the Km [6] was 58 µM. The CL free (Cytochrome P450 2C8 [7]) was 70 µL/min/nmol, the Fm (Cytochrome P450 3A4 [8]) was 0.39 and the Ratio (Homo sapiens [9]) was 7.3. For the same compound, the Km [10] was 58 µM, the Ratio (Homo sapiens [11]) was 5 and the Vmax (Hepatocyte [12]) was 28 pmol/min/10^6cells. For the same compound, the Fm [13] was 0.19, the CL free (Hepatocyte [14]) was 2.4 uL/min/10^6cells and the CL free (Cytochrome P450 2C8 [15]) was 3.7 µL/min/nmol. For the same compound, the CL free (Liver microsome [16]) was 1.4 µL/min/mg, the Ratio (Homo sapiens [17]) was 8.1 and the Km (Cytochrome P450 3A5) was at least 150 µM. For the same compound, the “fold change (FC)” value (Homo sapiens [18]) was 0.87, the Vmax [19] was 18 pmol/min/mg and the Fm (Cytochrome P450 2C8 [20]) was 0.63. For the same compound, the “fold change (FC)” value (Homo sapiens [21]) was 0.94, the Km [22] was 13 µM and the “fold change (FC)” value (Homo sapiens [23]) was 0.98. For the same compound, the Km [24] was 28 µM, the Km (Liver microsome [25]) was 9 µM and the CL free [26] was 3.7 µL/min/mg. The Ratio (Homo sapiens [27]) was 1.4, the “fold change (FC)” value (Homo sapiens [28]) was 1.05 and the Fm [29] was 0.02. For the same compound, the Fm (Cytochrome P450 2C8 [30]) was 0.41.

Reference: ChEMBL document CHEMBL3525906, “A comprehensive assessment of repaglinide metabolic pathways: impact of choice of in vitro system and relative enzyme contribution to in vitro clearance” (Drug Metab Dispos, 2012)
